Measured values: ChEMBL document CHEMBL2311493, “Focused pseudostatic hydrazone libraries screened by mass spectrometry binding assay: optimizing affinities toward γ-aminobutyric acid transporter 1” (J Med Chem, 2013)

Experiments:
[1] = target: T1, Sodium- and chloride-dependent GABA transporter 1 (Mus musculus, UniProt P31648); assay: Inhibition of [3H]GABA uptake at mouse GAT1 expressed in HEK293 cells after 25 mins by scintillation counting analysis; type: cell-based
[2] = target: Sodium- and chloride-dependent GABA transporter 1 (Mus musculus) (UniProt P31648); assay: Binding affinity to mouse GAT1 expressed in HEK293 cells membranes assessed as remaining [2H10]NO711 binding level at 10 uM using LC-ESI-MS/MS analysis by [2H10]NO711 binding inhibition assay; type: cell membranes
Outline: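 Membranes from HEK293 cells stably expressing mGAT1, ~0.1 mg/mL protein, in pH 7.1 phosphate buffer with 1 M NaCl and 1% DMSO final. A single aldehyde (10 μM) and hydrazine 10 (100 μM) were incubated 4 h at 37 °C with the target to form the hydrazone. NO711 marker (20 nM) was then added for 40 min. Bound marker was recovered by filtration, 1 M NaCl washes and MeOH elution, then quantified by LC-ESI-MS/MS against [²H₁₀]NO711 internal standard. Result is % remaining specific binding, n = 4.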

[3] = target: T1, Sodium- and chloride-dependent GABA transporter 1; assay: Binding affinity to mouse GAT1 expressed in HEK293 cells membranes using LC-ESI-MS/MS analysis by [2H10]NO711 binding inhibition assay; type: cell membranes
Outline: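 Full competition with NO711 marker (20 nM) on mGAT1 HEK293 membranes in pH 7.1 phosphate buffer containing 1 M NaCl. Eight competitor concentrations, triplicate points. Bound marker was quantified by LC-ESI-MS/MS. Specific binding is total minus nonspecific. IC50 came from a one-site nonlinear fit and was converted to Ki by Cheng–Prusoff. pKi is mean ± SEM of at least three experiments.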

SMILES | IC50 ([1]; read-out: pIC50 (converted)) [nM] | Activity [2] [%] | Ki [3] [nM] | further results
Cc1ccc(-c2ccccc2/C=N/NCCN2CCCC(C(=O)O)C2)c(C)c1 (stereo not given) | 836 | < 5 | 73.3 | 
O=C(O)C1CCCN(CCN/N=C/c2cc(F)ccc2-c2ccccc2F)C1 (stereo not given) | 1730 | < 5 | 264 | 
O=Cc1ccccc1-c1ccc(-c2ccccc2)cc1 |  | 81 |  | 
O=C(O)C1CCCN(CCN/N=C/c2ccccc2-c2ccc(Cl)cc2F)C1 (stereo not given) | 126 | < 5 | 24.7 | 
O=C(O)C1CCCN(CCN/N=C/c2ccccc2-c2ccc(Cl)cc2Cl)C1 (stereo not given) | 61.2 | < 5 | 8.05 | 
O=C(O)C1CCCN(CCN/N=C/c2ccccc2-c2ccccc2Cl)C1 (stereo not given) | 479 | < 5 | 65.5 | 
O=C(O)C1CCCN(CCC/C=C/c2ccccc2-c2ccccc2F)C1 (stereo not given) | 3330 |  | 647 | 
O=Cc1ccccc1-c1cccc(F)c1F |  | 81 |  | 
O=Cc1ccccc1-c1cc(F)cc(F)c1 |  | 81 |  | 
O=C(O)[C@@H]1CCCN(CCOCCC(c2ccccc2)c2ccccc2)C1 |  |  |  | IC50 ([1]; read-out: IC50): 55 nM
COc1cccc(F)c1-c1ccccc1C=O |  | 88 |  | 
O=Cc1cc(F)ccc1-c1ccccc1F |  | 35 |  | 
O=C(O)C1=CCCNC1 [GUVACINE] |  |  |  | IC50 ([1]; read-out: IC50): 14000 nM
O=C(O)C1CCCN(CCN/N=C/c2ccccc2-c2ccc(-c3ccccc3)cc2)C1 (stereo not given) |  | > 10 |  | 
O=C(O)C1CCCN(CCN/N=C/c2cc(F)ccc2-c2ccc(Cl)cc2)C1 (stereo not given) | 1960 | < 5 | 234 | 
O=C(O)C1CCCN(CCN/N=C/c2ccccc2-c2ccc(F)c(F)c2)C1 (stereo not given) | 3320 | < 5 | 625 | 
O=C(O)C1CCCN(CCC/C=C/c2ccccc2-c2ccccc2Cl)C1 (stereo not given) | 3560 |  | 834 | 
O=C(O)C1CCCN(CCN/N=C/c2ccccc2-c2cccs2)C1 (stereo not given) | 2870 | 8.2 | 590 | 
O=Cc1ccccc1-c1cccc(Cl)c1 |  | 79 |  | 
O=Cc1ccccc1-c1ccc(Cl)cc1 |  | 79 |  | 
O=C(O)C1CCCN(CCN/N=C/c2ccccc2-c2cccc(F)c2F)C1 (stereo not given) | 1500 | < 5 | 204 | 
Cc1ccsc1C(=CCCN1CCC[C@@H](C(=O)O)C1)c1sccc1C [TIAGABINE] |  |  |  | IC50 ([1]; read-out: IC50): 70 nM

SMILES | IC50 ([1]; read-out: pIC50 (converted)) [nM] | Activity [2] [%] | Ki [3] [nM] | further results
O=Cc1c(F)cccc1-c1ccccc1 |  | 85 |  | 
COc1ccccc1-c1ccccc1/C=N/NCCN1CCCC(C(=O)O)C1 (stereo not given) |  | 19 |  | 
O=Cc1ccccc1-c1ccc(Cl)cc1Cl |  | 85 |  | 
COc1ccc(F)cc1-c1ccccc1/C=N/NCCN1CCCC(C(=O)O)C1 (stereo not given) |  | > 10 |  | 
O=C(O)[C@@H]1CCCN(CCOCCc2ccccc2-c2ccccc2)C1 |  |  |  | IC50 ([1]; read-out: IC50): 111 nM
O=C(O)C1CCCN(CCN/N=C/c2ccccc2-c2c(F)cc(F)cc2F)C1 (stereo not given) | 255 | < 5 | 30.6 | 
COc1cccc(F)c1-c1ccccc1/C=N/NCCN1CCCC(C(=O)O)C1 (stereo not given) | 2250 | < 5 | 443 | 
O=Cc1ccccc1-c1ccc(C(F)(F)F)cc1C(F)(F)F |  | 81 |  | 
O=C(O)C1CCCN(CCN/N=C/c2ccccc2-c2ccccc2F)C1 (stereo not given) | 528 | < 5 | 122 | 
O=Cc1cc(F)ccc1-c1ccc(Cl)cc1 |  | 81 |  | 
COc1ccc(-c2ccccc2C=O)cc1 |  | 91 |  | 
COc1ccccc1-c1ccccc1C=O |  | 79 |  | 
COc1cccc(-c2ccccc2C=O)c1 |  | 91 |  | 
O=Cc1ccccc1-c1ccccc1-c1ccccc1 |  | 81 |  | 
COc1cc(F)ccc1-c1ccccc1/C=N/NCCN1CCCC(C(=O)O)C1 (stereo not given) | 7350 | < 5 | 760 | 
O=C(O)[C@@H]1CCCN(CCO/N=C(\Cc2ccccc2F)c2ccccc2F)C1 |  |  |  | IC50 ([1]; read-out: IC50): 80 nM
O=Cc1ccccc1-c1cc(F)ccc1F |  | 81 |  | 
O=Cc1ccccc1-c1ccccc1F |  | 82 |  | 
O=C(O)C1CCCN(CCN/N=C/c2ccccc2-c2cccc(F)c2)C1 (stereo not given) |  | 16 |  | 
O=C(O)C1CCCN(CCN/N=C/c2ccccc2-c2ccc(F)cc2)C1 (stereo not given) | 1790 | < 5 | 284 | 
O=C(O)C1CCCN(CCN/N=C/c2ccccc2-c2ccccc2)C1 (stereo not given) | 4920 | < 5 | 652 | 
O=C(O)C1CCCN(CCN/N=C/c2ccccc2-c2cccc(-c3ccccc3)c2)C1 (stereo not given) |  | > 10 |  | 

SMILES | IC50 ([1]; read-out: pIC50 (converted)) [nM] | Activity [2] [%] | Ki [3] [nM] | further results
COc1cc(F)ccc1-c1ccccc1C=O |  | 88 |  | 
O=C(O)C1CCCN(CCN/N=C/c2cc(F)ccc2-c2ccccc2Cl)C1 (stereo not given) | 1230 | < 5 | 104 | 
O=C(O)C1CCCN(CCC/C=C/c2ccccc2-c2ccc(F)cc2F)C1 (stereo not given) | 2840 |  | 592 | 
COc1cccc(-c2ccccc2/C=N/NCCN2CCCC(C(=O)O)C2)c1 (stereo not given) |  | > 10 |  | 
Cc1ccccc1-c1ccccc1C=O |  | 81 |  | 
O=C(O)C1CCCN(CCN/N=C/c2cc(F)ccc2-c2ccccc2)C1 (stereo not given) |  | 13 |  | 
O=Cc1ccccc1-c1ccc(Cl)cc1F |  | 85 |  | 
O=C(O)C1CCCN(CCN/N=C/c2ccccc2-c2ccc(F)cc2F)C1 (stereo not given) | 129 | < 5 | 35.6 | 
O=C(O)C1CCCN(CCC/C=C/c2ccccc2-c2ccc(Cl)cc2Cl)C1 (stereo not given) | 769 |  | 117 | 
O=Cc1ccccc1-c1ccccc1Cl |  | 79 |  | 
O=C(O)C1CCCN(CCN/N=C/c2ccccc2-c2c(F)cccc2F)C1 (stereo not given) | 998 | < 5 | 131 | 
Cc1ccc(-c2ccccc2/C=N/NCCN2CCCC(C(=O)O)C2)cc1 (stereo not given) | 3400 | 10 | 473 | 
O=C(O)C1CCCN(CCC=C(c2ccccc2)c2ccccc2)C1 (stereo not given) |  |  |  | IC50 ([1]; read-out: IC50): 130 nM
O=Cc1cc(F)ccc1-c1ccccc1 |  | 85 |  | 
O=Cc1ccccc1-c1ccc(F)cc1 |  | 82 |  | 
Cc1ccccc1-c1ccccc1/C=N/NCCN1CCCC(C(=O)O)C1 (stereo not given) | 1560 | < 5 | 216 | 
O=Cc1ccccc1-c1ccc(F)cc1Cl |  | 81 |  | 
O=Cc1ccccc1-c1cccc(F)c1 |  | 82 |  | 
O=C(O)C1CCCN(CCC/C=C/c2ccccc2-c2ccc(F)cc2Cl)C1 (stereo not given) | 3990 |  | 313 | 
O=Cc1cc(F)ccc1-c1ccccc1Cl |  | 35 |  | 
Cc1ccc(-c2ccccc2C=O)c(C)c1 |  | 81 |  | 
O=C(O)C1CCCN(CCN/N=C/c2ccccc2-c2cc(F)cc(F)c2)C1 (stereo not given) |  | > 10 |  | 

SMILES | IC50 ([1]; read-out: pIC50 (converted)) [nM] | Activity [2] [%] | Ki [3] [nM] | further results
O=Cc1ccccc1-c1c(F)cc(F)cc1F |  | 35 |  | IC50 [3]: 10000 nM
Cc1ccc(-c2ccccc2C=O)cc1 |  | 91 |  | 
Cc1cccc(-c2ccccc2/C=N/NCCN2CCCC(C(=O)O)C2)c1 (stereo not given) |  | > 10 |  | 
O=Cc1ccccc1-c1ccc(F)c(F)c1 |  | 82 |  | 
O=C(O)C1CCCN(CCN/N=C/c2ccccc2-c2ccc(C(F)(F)F)cc2C(F)(F)F)C1 (stereo not given) | 2820 | < 5 | 170 | 
O=C(O)C1CCCN(CCN/N=C/c2ccccc2-c2cccc(Cl)c2)C1 (stereo not given) |  | > 10 |  | 
O=Cc1ccccc1-c1cccc(-c2ccccc2)c1 |  | 81 |  | 
COc1ccc(-c2ccccc2/C=N/NCCN2CCCC(C(=O)O)C2)cc1 (stereo not given) |  | > 10 |  | 
O=C(O)C1CCCN(CCN/N=C/c2cccc(-c3ccccc3)c2)C1 (stereo not given) |  | > 10 |  | 
O=C(O)C1CCCN(CCN/N=C/c2ccccc2-c2ccc(F)cc2Cl)C1 (stereo not given) | 292 | < 5 | 14.6 | 
O=Cc1ccccc1-c1ccc(F)cc1F |  | 81 |  | 
O=C(O)C1CCCN(CCN/N=C/c2c(F)cccc2-c2ccccc2)C1 (stereo not given) |  | > 10 |  | 
Cc1cccc(-c2ccccc2C=O)c1 |  | 91 |  | 
O=C(O)C1=CCCN(CCON=C(c2ccccc2)c2ccccc2)C1 |  | < 5 |  | IC50 ([1]; read-out: IC50): 40 nM; IC50 [3]: ≤ 530 nM
O=Cc1ccccc1-c1c(F)cccc1F |  | 35 |  | 
O=Cc1cccc(-c2ccccc2)c1 |  | 88 |  | 
O=C(O)C1CCCN(CCN/N=C/c2ccccc2-c2ccc(Cl)cc2)C1 (stereo not given) | 973 | < 5 | 173 | 
COc1ccc(F)cc1-c1ccccc1C=O |  | 88 |  | 
O=C(O)C1CCCN(CCN/N=C/c2ccccc2-c2ccccc2-c2ccccc2)C1 (stereo not given) |  | > 10 |  | 
O=C(O)C1CCCN(CCN/N=C/c2ccccc2-c2cc(F)ccc2F)C1 (stereo not given) |  | > 10 |  | 
